Experimental data as given in ChEMBL document CHEMBL2069244 (Bioorg Med Chem Lett, 2012).
Calls of active or inactive are those of the source.

How the values were obtained:
Mus musculus [1] = assay: Anticonvulsant activity in ip dosed mouse assessed as protection against 32mA-induced seizure measured after 0.25 to 0.5 hrs by 6Hz psychomotor seizure test
Mus musculus [2] = assay: Anticonvulsant activity in mouse assessed as protection against subcutaneous pentylenetetrazole-induced seizures at 30 mg/kg, ip after 4 hrs; format: functional, organism-based; design: dose 30 mg/kg
Mus musculus [3] = assay: Anticonvulsant activity in mouse assessed as protection against subcutaneous pentylenetetrazole-induced seizures at 300 mg/kg, ip after 4 hrs; format: functional, organism-based; design: dose 300 mg/kg
Mus musculus [4] = assay: Anticonvulsant activity in mouse assessed as protection against subcutaneous pentylenetetrazole-induced seizures at 30 mg/kg, ip after 0.5 hrs; format: functional, organism-based; design: dose 30 mg/kg
Mus musculus [5] = assay: Anticonvulsant activity in mouse assessed as protection against maximal electroshock-induced seizures at 300 mg/kg, ip after 0.5 hrs; format: functional, organism-based; design: dose 300 mg/kg
In short: (§1)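 Mice dosed ip in 30% polyethylene glycol. Corneas pretreated with 1% tetracaine, then 60 Hz alternating current (50 mA) applied for 0.2 s via corneal electrodes. Protection means absence of the hindlimb tonic extensor component. Scored as number protected/number tested.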

Mus musculus [6] = assay: Neurotoxicity in mouse at 100 mg/kg, ip after 1 hrs by 6Hz psychomotor seizure test; format: toxicity, organism-based; design: dose 100 mg/kg, route intraperitoneal; settings: in vivo
In short: (§2)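 Mice dosed ip in 30% polyethylene glycol and placed on a rotorod at 6 rpm. An animal is scored toxic if it falls off three times within 1 min.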

Mus musculus [7] = assay: Anticonvulsant activity in mouse assessed as protection against maximal electroshock-induced seizures at 30 mg/kg, ip after 4 hrs; format: functional, organism-based; design: dose 30 mg/kg
In short: as §1

Mus musculus [8] = assay: Anticonvulsant activity in mouse assessed as protection against maximal electroshock-induced seizures at 30 mg/kg, ip after 0.5 hrs; format: functional, organism-based; design: dose 30 mg/kg
In short: as §1

Mus musculus [9] = assay: Anticonvulsant activity in mouse assessed as protection against maximal electroshock-induced seizures at 300 mg/kg, ip after 4 hrs; format: functional, organism-based; design: dose 300 mg/kg
In short: as §1

Mus musculus [10] = assay: Anticonvulsant activity in mouse assessed as protection against maximal electroshock-induced seizures at 100 mg/kg, ip after 4 hrs; format: functional, organism-based; design: dose 100 mg/kg
In short: as §1

Mus musculus [11] = assay: Neurotoxicity in mouse at 100 mg/kg, ip after 2 hrs by 6Hz psychomotor seizure test; format: toxicity, organism-based; design: dose 100 mg/kg, route intraperitoneal; settings: in vivo
In short: as §2

Mus musculus [12] = assay: Anticonvulsant activity in mouse assessed as protection against subcutaneous pentylenetetrazole-induced seizures at 100 mg/kg, ip after 0.5 hrs; format: functional, organism-based; design: dose 100 mg/kg
Mus musculus [13] = assay: Neurotoxicity in mouse at 100 mg/kg, ip after 0.25 hrs by 6Hz psychomotor seizure test; format: toxicity, organism-based; design: dose 100 mg/kg, route intraperitoneal; settings: in vivo
In short: as §2

Mus musculus [14] = assay: Neurotoxicity in mouse at 100 mg/kg, ip after 4 hrs by 6Hz psychomotor seizure test; format: toxicity, organism-based; design: dose 100 mg/kg, route intraperitoneal; settings: in vivo
In short: as §2

Mus musculus [15] = assay: Anticonvulsant activity in mouse assessed as protection against maximal electroshock-induced seizures at 100 mg/kg, ip after 0.5 hrs; format: functional, organism-based; design: dose 100 mg/kg
In short: as §1

Mus musculus [16] = assay: Neurotoxicity in mouse at 100 mg/kg, ip after 0.5 hrs by 6Hz psychomotor seizure test; format: toxicity, organism-based; design: dose 100 mg/kg, route intraperitoneal; settings: in vivo
In short: as §2

Mus musculus [17] = assay: Anticonvulsant activity in mouse assessed as protection against subcutaneous pentylenetetrazole-induced seizures at 100 mg/kg, ip after 4 hrs; format: functional, organism-based; design: dose 100 mg/kg
Mus musculus [18] = assay: Anticonvulsant activity in mouse assessed as protection against subcutaneous pentylenetetrazole-induced seizures at 300 mg/kg, ip after 0.5 hrs; format: functional, organism-based; design: dose 300 mg/kg
Mus musculus [19] = assay: Protective index, ratio of TD50 for neurotoxicity in ip dosed mouse to ED50 for anticonvulsant activity in mouse by 6Hz psychomotor seizure test; format: functional
In short: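 Mice dosed ip in 30% polyethylene glycol. TD50 comes from rotorod toxicity at 6 rpm (three falls in 1 min). ED50 comes from 6 Hz, 32 mA seizure protection. Both are from probit analysis with 95% confidence intervals, and the index is TD50/ED50.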

Mus musculus [20] = assay: Anticonvulsant activity in mouse assessed as peak time to protect against electrically-induced seizure at 100 mg/kg, ip by 6Hz psychomotor seizure test; format: functional; settings: route intraperitoneal
In short: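 Mice dosed ip in 30% polyethylene glycol, then given a 6 Hz, 32 mA corneal stimulus. Animals lacking the minimal clonic phase and stereotyped automatistic behaviours count as protected. Data are number protected/number tested at each time after dosing.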

Mus musculus [21] = assay: Anticonvulsant activity in mouse assessed as protection against maximal electroshock-induced seizures at 100 mg/kg, ip after 1 hrs; format: functional, organism-based; design: dose 100 mg/kg
In short: as §1

Mus musculus [22] = assay: Anticonvulsant activity in mouse assessed as protection against maximal electroshock-induced seizures at 100 mg/kg, ip after 0.25 hrs; format: functional, organism-based; design: dose 100 mg/kg
In short: as §1

Mus musculus [23] = assay: Anticonvulsant activity in mouse assessed as protection against maximal electroshock-induced seizures at 100 mg/kg, ip after 6 hrs; format: functional, organism-based; design: dose 100 mg/kg
In short: as §1

Mus musculus [24] = assay: Anticonvulsant activity in mouse assessed as protection against maximal electroshock-induced seizures at 100 mg/kg, ip after 2 hrs; format: functional, organism-based; design: dose 100 mg/kg
In short: as §1

CC(C)c1cccc(C(C)C)c1O [PROPOFOL]
38.6 mg/kg: ED50 (Mus musculus [1])

CCCc1cc(C(O)C(F)(F)F)cc(Br)c1O (stereo not drawn)
Non-toxic: Activity (Mus musculus [6]) | Activity (Mus musculus [11]) | Activity (Mus musculus [13]) | Activity (Mus musculus [14]) | Activity (Mus musculus [16])
inactive: Activity (Mus musculus [2]) | Activity (Mus musculus [3]) | Activity (Mus musculus [4]) | Activity (Mus musculus [5]) | Activity (Mus musculus [7]) | Activity (Mus musculus [8]) | Activity (Mus musculus [9]) | Activity (Mus musculus [10]) | Activity (Mus musculus [12]) | Activity (Mus musculus [15]) | Activity (Mus musculus [17]) | Activity (Mus musculus [18])

CCC(C)c1cc(C(O)C(F)(F)F)ccc1O (stereo not drawn)
53.9 mg/kg: ED50 (Mus musculus [1])
active: Activity (Mus musculus [5]) | Activity (Mus musculus [18])
inactive: Activity (Mus musculus [2]) | Activity (Mus musculus [3]) | Activity (Mus musculus [4]) | Activity (Mus musculus [7]) | Activity (Mus musculus [8]) | Activity (Mus musculus [9]) | Activity (Mus musculus [10]) | Activity (Mus musculus [12]) | Activity (Mus musculus [15]) | Activity (Mus musculus [17])
0.5 h: Time (Mus musculus [20])
1.6: Ratio TD50/ED50 (Mus musculus [19])

CC(C)c1cc(C(O)C(F)(F)F)ccc1O (stereo not drawn)
1.9: Ratio TD50/ED50 (Mus musculus [19])
inactive: Activity (Mus musculus [2]) | Activity (Mus musculus [4]) | Activity (Mus musculus [7]) | Activity (Mus musculus [8]) | Activity (Mus musculus [21]) | Activity (Mus musculus [10]) | Activity (Mus musculus [12]) | Activity (Mus musculus [15]) | Activity (Mus musculus [22]) | Activity (Mus musculus [23]) | Activity (Mus musculus [17]) | Activity (Mus musculus [24])
0.25 h: Time (Mus musculus [20])
84.1 mg/kg: ED50 (Mus musculus [1])
active: Activity (Mus musculus [3]) | Activity (Mus musculus [5]) | Activity (Mus musculus [9]) | Activity (Mus musculus [18])

CCC(C)c1cc(C(O)C(F)(F)F)cc(C(C)CC)c1O (stereo not drawn)
73 mg/kg: ED50 (Mus musculus [1])
